The values that follow come from PubChem BioAssay.

Active and inactive are the calls of the source.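 The calls were made as follows, unless noted: active = GFP response above 150% of the DMSO level; inconclusive = fewer than 70 events counted for a yeast strain; inactive = the rest.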

Assay [1] can be described thus: hit retest on RPL19A-GFP reporter strain – cell-based, S. cerevisiae, flow cytometry, cherry picks, mother/daughter gates, confirmation (AID 2270;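 active = GFP response below 50% of the DMSO control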). The conditions noted are these: 3 h, at 10 µM, stronger effect = lower value, 100 = same GFP as DMSO wells. For orientation: In flow cytometry, cells or beads pass a laser one at a time.
A short description of assay [2]: yeast TOR pathway reporter LAP4-GFP change – cell-based, cherry picks, flow cytometry, mother/daughter gates, confirmation (AID 2271;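 active = GFP response above 150% of the DMSO control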;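 also: ratio of sample to DMSO plate mean so 100% equals DMSO level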). The conditions noted are these: S. cerevisiae LAP4-GFP strain, 3 h, at 10 µM, stronger effect = higher value, 100 means same as DMSO control. In a few lines:
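Material: Alexa Fluor 633-labelled Saccharomyces cerevisiae GFP-fusion strain, single-plex | Amount: Yeast cells seeded at OD600 of 0.2 | Buffer or medium: SC growth medium | Schedule: 3 h exposure, 30 °C | Measured by: HT flow cytometry, GFP fluorescence channel | Evaluation: % GFP response vs DMSO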

Assay [3] can be described thus: TOR pathway reporter MEP2-GFP, retest of hits – S. cerevisiae, flow cytometry GFP, cherry picks, confirmation (AID 2272;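 active = GFP response above 150% of the DMSO control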;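 also: ratio of well signal to plate DMSO mean so 100% equals DMSO level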). The conditions noted are these: S. cerevisiae MEP2-GFP strain, 3 h, at 10 µM, stronger effect = higher value.
Assay [4] in a line: yeast AGP1-GFP fluorescence change, single-dose – cell-based, flow cytometry, S. cerevisiae, cherry picks, confirmation (AID 2273).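 Also: median GFP channel fluorescence over the whole cell population gate.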 To be noted: S. cerevisiae AGP1-GFP strain, 3 h, at 10 µM.
Assay [5] in a line: TOR pathway CIT2 reporter hit retest – S. cerevisiae, GFP fusion, cherry picks, mother/daughter gates, confirmation (AID 2274). To be noted: S. cerevisiae CIT2-GFP strain, flow cytometry, 3 h, at 10 µM, stronger effect = higher value.
[6] abbreviates: measured here: daughter cell gate.
Where [7] appears, read: measured here: mother cell gate.
Where [8] appears, read: measured here: daughter cell gate response.
Where [9] appears, read: measured here: mother cell gate response.

For `COC(=O)Cn1c(C)c(/C=C/c2cc[n+](C)cc2)c2ccccc21`, the GFP response vs DMSO in assay [1] is 100% (inactive); in assay [1] (setting [6]), 99.6%; in assay [1] (setting [7]) it was 101%; in assay [3] it was 129% (inactive). Also, the results for the GFP response relative to DMSO in assay [2], in assay [2] (setting [8]) and in assay [2] (setting [9]) were 119% (inactive), 121% and 117%, respectively. Besides, the GFP response, % of DMSO in assay [4] was 99.7% (inactive); in assay [5], 117% (inactive); in assay [5] (setting [6]), 121%; in assay [5] (setting [7]), 113%.

Turning to `COCCNC(=O)c1ccc(Cl)c(Cl)c1`, the GFP response vs DMSO is 97.2% (inactive) in assay [1], 95.6% in assay [1] (setting [6]), 95.3% in assay [1] (setting [7]) and 100% (inactive) in assay [3]. Further, the GFP response relative to DMSO in assay [2] is 102% (inactive); in assay [2] (setting [8]), 101%; in assay [2] (setting [9]), 96.1%. Moreover, the GFP response, % of DMSO in assay [4] was 100% (inactive); in assay [5] it was 105% (inactive); in assay [5] (setting [6]), 103%; in assay [5] (setting [7]), 93.8%.

As for `CCn1c2ccccc2c2cc(/C=N/n3cn[nH]c3=S)ccc21`, the GFP response vs DMSO in assay [1] was 93.6% (inactive); in assay [1] (setting [6]) it was 91.6%; in assay [1] (setting [7]) it was 93.3%; in assay [3] it was 97.2% (inactive). In addition, the results for the GFP response relative to DMSO in assay [2], in assay [2] (setting [8]) and in assay [2] (setting [9]) were 139% (inactive), 128% and 141%, respectively. For the same compound, the GFP response, % of DMSO in assay [4] was 94.3% (inactive); in assay [5] it was 87.5% (inactive); in assay [5] (setting [6]), 86.9%; in assay [5] (setting [7]), 84.8%.

In the case of `COc1ccc(OC(=O)c2cc(S(=O)(=O)N3CCCC3)ccc2Cl)cc1`, the GFP response vs DMSO in assay [1] is 97.6% (inactive); in assay [1] (setting [6]), 96.9%; in assay [1] (setting [7]), 97.2%; in assay [3], 98.3% (inactive). Also, the GFP response relative to DMSO in assay [2] is 97.9% (inactive); in assay [2] (setting [8]), 99.2%; in assay [2] (setting [9]), 97.2%. In addition, the GFP response, % of DMSO in assay [4] was 94.3% (inactive); in assay [5] it was 101% (inactive); in assay [5] (setting [6]), 103%; in assay [5] (setting [7]) it was 101%.

As for `COc1ccc(-c2noc(CCC(=O)Nc3cccc(C)c3)n2)cc1`, the GFP response vs DMSO in assay [1] is 96.6% (inactive); in assay [1] (setting [6]), 96.7%; in assay [1] (setting [7]), 96.2%; in assay [3] it was 102% (inactive). Further, the figures for the GFP response relative to DMSO in assay [2], in assay [2] (setting [8]) and in assay [2] (setting [9]) were 109% (inactive), 105% and 108%, respectively. Also, the GFP response, % of DMSO in assay [4] was 96.9% (inactive); in assay [5], 97.8% (inactive); in assay [5] (setting [6]), 98.3%; in assay [5] (setting [7]), 94.5%.

In the case of `COc1ccc(Cc2nnc(NC(=O)c3ccccc3F)s2)cc1`, the GFP response vs DMSO was 97.6% (inactive) in assay [1], 96.4% in assay [1] (setting [6]), 98.5% in assay [1] (setting [7]) and 100% (inactive) in assay [3]. The results for the GFP response relative to DMSO in assay [2], in assay [2] (setting [8]) and in assay [2] (setting [9]) were 101% (inactive), 105% and 101%, respectively. Moreover, the GFP response, % of DMSO in assay [4] was 98.3% (inactive); in assay [5] it was 100% (inactive); in assay [5] (setting [6]), 99.7%; in assay [5] (setting [7]), 97.7%.

For `O=C(N=Nc1c(O)[nH]c2ccccc12)c1ccco1`, the GFP response vs DMSO was 98.2% (inactive) in assay [1], 98.6% in assay [1] (setting [6]), 97.8% in assay [1] (setting [7]) and 98.8% (inactive) in assay [3]. Besides, the GFP response relative to DMSO in assay [2] was 99.8% (inactive); in assay [2] (setting [8]), 98.2%; in assay [2] (setting [9]), 102%. For the same compound, the GFP response, % of DMSO in assay [4] was 100% (inactive); in assay [5] it was 103% (inactive); in assay [5] (setting [6]), 102%; in assay [5] (setting [7]) it was 102%.

In the case of `O=C1ON=C(c2ccccc2)/C1=C\c1ccco1`, the GFP response vs DMSO is 101% (inactive) in assay [1], 90.8% in assay [1] (setting [6]), 87% in assay [1] (setting [7]) and 124% (inactive) in assay [3]. Further, the GFP response relative to DMSO in assay [2] is 168% (active); in assay [2] (setting [8]), 143%; in assay [2] (setting [9]) it was 165%. Also, the GFP response, % of DMSO in assay [4] is 93.2% (inactive); in assay [5], 82.2% (inactive); in assay [5] (setting [6]), 89.9%; in assay [5] (setting [7]), 70.8%.

For `Cc1n[nH]c(C)c1N1C(=O)c2cccc3c(Br)ccc(c23)C1=O`, the GFP response vs DMSO in assay [1] was 101% (inactive); in assay [1] (setting [6]) it was 100%; in assay [1] (setting [7]), 101%; in assay [3], 104% (inactive). Besides, the figures for the GFP response relative to DMSO in assay [2], in assay [2] (setting [8]) and in assay [2] (setting [9]) were 98.8% (inactive), 99.3% and 98.5%, respectively. Moreover, the GFP response, % of DMSO in assay [4] is 92.5% (inactive); in assay [5], 96.4% (inactive); in assay [5] (setting [6]), 96.4%; in assay [5] (setting [7]), 94.5%.

For `N/C(Cc1ccc(Cl)c(Cl)c1)=N\OC(=O)c1cccs1`, the GFP response vs DMSO in assay [1] is 94.9% (inactive); in assay [1] (setting [6]) it was 89.4%; in assay [1] (setting [7]) it was 83%; in assay [3], 122% (inactive). The GFP response relative to DMSO in assay [2] is 226% (active); in assay [2] (setting [8]), 160%; in assay [2] (setting [9]) it was 206%. Besides, the GFP response, % of DMSO in assay [4] is 103% (inactive); in assay [5] it was 176% (active); in assay [5] (setting [6]) it was 126%; in assay [5] (setting [7]), 159%.

Take `CC(=O)Nc1ccc(S(=O)(=O)NC(CC(=O)NCCC2=CCCCC2)C(C)C)cc1` (configuration not stated): the GFP response vs DMSO in assay [1] was 99.8% (inactive); in assay [1] (setting [6]) it was 99.4%; in assay [1] (setting [7]) it was 101%; in assay [3], 102% (inactive). Further, the GFP response relative to DMSO is 99.2% (inactive) in assay [2], 99.2% in assay [2] (setting [8]) and 96.1% in assay [2] (setting [9]). The GFP response, % of DMSO in assay [4] is 101% (inactive); in assay [5], 101% (inactive); in assay [5] (setting [6]) it was 101%; in assay [5] (setting [7]), 101%.

`CCOc1ccccc1NC(=O)c1nc(S(=O)(=O)Cc2ccccc2)ncc1Cl`: the GFP response vs DMSO was 97.8% (inactive) in assay [1], 99.8% in assay [1] (setting [6]), 97.1% in assay [1] (setting [7]) and 103% (inactive) in assay [3]. Also, the results for the GFP response relative to DMSO in assay [2], in assay [2] (setting [8]) and in assay [2] (setting [9]) were 94.1% (inactive), 96% and 95.4%, respectively. Besides, the GFP response, % of DMSO in assay [4] was 106% (inactive); in assay [5] it was 98.6% (inactive); in assay [5] (setting [6]), 101%; in assay [5] (setting [7]) it was 97.1%.

Turning to `O=C(/C=C/c1ccc(F)cc1)NC(=S)NNC(=O)c1cnccn1`, the GFP response vs DMSO is 108% (inactive) in assay [1], 89.8% in assay [1] (setting [6]), 105% in assay [1] (setting [7]) and 132% (inactive) in assay [3]. The GFP response relative to DMSO in assay [2] is 313% (active); in assay [2] (setting [8]), 146%; in assay [2] (setting [9]), 301%. Besides, the GFP response, % of DMSO in assay [4] is 83.4% (inactive); in assay [5], 124% (inactive); in assay [5] (setting [6]), 101%; in assay [5] (setting [7]) it was 113%.

With `CCOC(=O)c1sc(NC(=O)c2ccc3ncsc3c2)nc1C`, the GFP response vs DMSO in assay [1] was 98% (inactive); in assay [1] (setting [6]), 95%; in assay [1] (setting [7]), 94.8%; in assay [3], 110% (inactive). Moreover, the GFP response relative to DMSO is 95.3% (inactive) in assay [2], 96% in assay [2] (setting [8]) and 93.4% in assay [2] (setting [9]). In addition, the GFP response, % of DMSO in assay [4] is 96.4% (inactive); in assay [5] it was 98.6% (inactive); in assay [5] (setting [6]) it was 95.8%; in assay [5] (setting [7]) it was 93.8%.

Consider `O=C(/C=C/c1c(F)cccc1Cl)c1ccc(O)cc1`, for which the GFP response vs DMSO in assay [1] is 94.3% (inactive); in assay [1] (setting [6]), 94%; in assay [1] (setting [7]), 94.6%; in assay [3] it was 105% (inactive). The GFP response relative to DMSO in assay [2] was 144% (inactive); in assay [2] (setting [8]), 137%; in assay [2] (setting [9]) it was 152%. For the same compound, the GFP response, % of DMSO is 105% (inactive) in assay [4], 94.7% (inactive) in assay [5], 93.7% in assay [5] (setting [6]) and 93.7% in assay [5] (setting [7]).

On to `COCCCNC(=O)c1ccc2c3c(onc13)-c1ccccc1C2=O`, for which the GFP response vs DMSO in assay [1] was 96.3% (inactive); in assay [1] (setting [6]) it was 102%; in assay [1] (setting [7]), 92.9%; in assay [3] it was 102% (inactive). Moreover, the GFP response relative to DMSO is 132% (inactive) in assay [2], 126% in assay [2] (setting [8]) and 137% in assay [2] (setting [9]). For the same compound, the GFP response, % of DMSO was 83.6% (inactive) in assay [4], 96.5% (inactive) in assay [5], 103% in assay [5] (setting [6]) and 90.2% in assay [5] (setting [7]).

`Cc1cccc(CSCc2ccc(C(=O)NC(C)C)o2)c1`: the GFP response vs DMSO in assay [1] is 101% (inactive); in assay [1] (setting [6]), 98.1%; in assay [1] (setting [7]) it was 101%; in assay [3], 96.8% (inactive). Also, the GFP response relative to DMSO in assay [2] is 99.5% (inactive); in assay [2] (setting [8]), 95.9%; in assay [2] (setting [9]), 99.4%. In addition, the GFP response, % of DMSO in assay [4] is 101% (inactive); in assay [5], 102% (inactive); in assay [5] (setting [6]) it was 103%; in assay [5] (setting [7]) it was 99.3%.
